Test results published in PMC10009879 (RSC Advances, 2023).
Values after ≈ are worked out from the molar mass of the structure shown. Values belong to the compound of their own block, whether it stands above or below them.

Key:
[1] = test system: α-glucosidase; details: cited from earlier work
[2] = test system: α-glucosidase; experiment: α-Glucosidase inhibition type and inhibition constants by Lineweaver–Burk plots; type: biochemical, Saccharomyces cerevisiae
Summary of the method: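 Yeast (Saccharomyces cerevisiae) α-glucosidase with 4-nitrophenyl […]-D-glucopyranoside (pNPG) as substrate. The test compound was run at 0, 1.98, 3.97 and 7.93 μM, each in three replicates. Inhibition type was assigned from Lineweaver–Burk plots using a modified published method. Ki (free enzyme) and K′i (enzyme–substrate complex) were derived from the same data.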

[3] = test system: α-glucosidase; experiment: Screening of α-glucosidase inhibitory activity; type: biochemical, Saccharomyces cerevisiae; details: times better than acarbose
[4] = molecular target: α-glucosidase; details: previous study; ref Zhang et al., 23; cited from earlier work
[5] = molecular target: yeast α-glucosidase; details: in vitro; cited from earlier work
[6] = test system: STZ-induced diabetic rats; details: cited from earlier work
[7] = test system: mice fed a high fat and high sucrose diet; details: cited from earlier work

Compound: O=c1c(O)c(-c2ccc(O)cc2)oc2cc(O)cc(O)c12 [Compound 3, kaempferol]
α-glucosidase inhibition [1]: ~95.1%

type of α-glucosidase inhibition ([2]; Lineweaver–Burk plots, 0, 1.98, 3.97, 7.93 μM): mixed mode inhibitor
Ki ([2]; read-out: inhibition constant binding with the free enzyme (Ki), secondary plot): 5.58 ± 0.35 µM
inhibition constant binding with the enzyme–substrate complex (K′i) ([2]; secondary plot): 10.33 ± 0.85 µM
α-glucosidase inhibition relative to the standard drug acarbose [3]: thirty-seven times better
Compound: O=c1c(O)c(-c2ccc(O)c(O)c2)oc2c(Br)c(O)cc(O)c12 [Compound 5a, 8-Bromoquercetin]

Compound: C[C@@H]1O[C@@H](Oc2c(-c3ccc(O)c(O)c3)oc3cc(O)cc(O)c3c2=O)[C@H](O)[C@H](O)[C@H]1O [Compound 6, quercitrin]
IC50 α-glucosidase inhibition [4]: 215 ± 4 µg/mL (≈ 480 µM)

Compound: O=c1c(O)c(-c2cc(O)c(O)c(O)c2)oc2cc(O)cc(O)c12 [myricetin]
IC50 yeast α-glucosidase [5]: 5 µg/mL (≈ 15.7 µM)
effect on fasting blood glucose level [6]: cut down the fasting blood glucose level
effect on fasting blood glucose level [7]: cut down the fasting blood glucose level
